Drawing on ChEMBL document CHEMBL1139440, “Chemical function based pharmacophore generation of endothelin-A selective receptor antagonists” (J Med Chem, 2004), this text covers IC50 and inhibition for 31 molecules.

SMILES strings stand for the structures. Square brackets hold non-standard residues; d marks the D form. Peptide text beside a SMILES is read from it. * marks the point of attachment. Cbz = O=C(OCc1ccccc1)*

For assay [1], the target named is T1, Endothelin-1 receptor (Rattus norvegicus, UniProt P26684).
T1 sequence (P26684 whole entry): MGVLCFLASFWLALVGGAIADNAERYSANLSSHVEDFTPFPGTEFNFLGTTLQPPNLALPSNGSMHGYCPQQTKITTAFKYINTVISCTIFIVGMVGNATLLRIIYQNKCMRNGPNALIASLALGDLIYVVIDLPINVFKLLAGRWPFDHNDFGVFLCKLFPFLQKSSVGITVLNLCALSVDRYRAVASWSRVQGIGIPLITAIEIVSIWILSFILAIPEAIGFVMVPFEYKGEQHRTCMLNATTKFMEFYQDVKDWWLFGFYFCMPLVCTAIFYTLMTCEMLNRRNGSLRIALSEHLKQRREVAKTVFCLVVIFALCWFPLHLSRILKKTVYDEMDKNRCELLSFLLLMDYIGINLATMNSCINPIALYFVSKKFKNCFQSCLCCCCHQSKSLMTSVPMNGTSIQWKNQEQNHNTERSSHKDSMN
Nature of the assay: Ability to displace [125I]ET1 from the rat endothelin A receptor expressed in rat aorta smooth muscle cells. The assay is classed as cell-based.

Assay [2] addresses T2, Endothelin receptor type B (Homo sapiens, UniProt P24530).
T2 sequence (P24530 whole entry): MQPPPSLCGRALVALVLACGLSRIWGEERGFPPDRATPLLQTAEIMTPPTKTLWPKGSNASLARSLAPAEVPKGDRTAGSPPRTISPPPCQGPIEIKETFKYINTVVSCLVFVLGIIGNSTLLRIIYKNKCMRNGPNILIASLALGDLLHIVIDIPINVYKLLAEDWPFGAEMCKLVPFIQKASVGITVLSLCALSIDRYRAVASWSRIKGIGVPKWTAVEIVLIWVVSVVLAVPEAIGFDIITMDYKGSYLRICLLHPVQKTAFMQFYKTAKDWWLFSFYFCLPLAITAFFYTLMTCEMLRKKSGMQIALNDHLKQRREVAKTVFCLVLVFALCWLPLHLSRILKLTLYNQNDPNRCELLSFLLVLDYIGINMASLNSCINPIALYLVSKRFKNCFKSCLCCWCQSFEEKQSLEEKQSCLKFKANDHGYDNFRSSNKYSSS
Nature of the assay: Inhibitory concentration against Endothelin B receptor.

For assay [3], the target named is T3, Endothelin-1 receptor (Homo sapiens) (UniProt P25101).
T3 sequence (whole entry): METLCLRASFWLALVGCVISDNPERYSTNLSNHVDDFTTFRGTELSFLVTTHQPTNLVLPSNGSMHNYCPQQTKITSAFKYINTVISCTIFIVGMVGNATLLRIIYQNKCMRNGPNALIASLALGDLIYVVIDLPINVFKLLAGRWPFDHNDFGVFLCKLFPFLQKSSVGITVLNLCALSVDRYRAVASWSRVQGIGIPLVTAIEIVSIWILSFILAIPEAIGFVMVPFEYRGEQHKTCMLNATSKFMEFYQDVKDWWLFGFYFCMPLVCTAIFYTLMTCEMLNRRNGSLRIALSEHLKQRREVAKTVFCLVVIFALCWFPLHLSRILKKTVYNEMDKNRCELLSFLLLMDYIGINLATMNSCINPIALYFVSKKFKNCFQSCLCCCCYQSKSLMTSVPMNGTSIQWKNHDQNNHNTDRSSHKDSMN
Nature of the assay: Inhibition of [125]ET-1 binding to human ETA receptor expressed in vero cells at 10E-4 M concentration. The format is cell-based. The gist of the method: (§1)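 Vero (green monkey renal) cells grown as monolayers at 37 °C in MEM with 10% FBS, nonessential amino acids and penicillin/streptomycin under 5% CO2. Whole-cell binding was done in triplicate (2 × 10^5 cells/well) in HEPES-buffered saline at pH 7.4 with 50 pM [125I]ET-1 for 1 h. Nonspecific binding was defined with 500 nM ET-1. Compounds were tested at ca. 10^-10–10^-4 M. Bound radioactivity was collected by filtration and counted.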

Assay [4] addresses T3, Endothelin-1 receptor (Homo sapiens). The conditions noted are these: Vero.
Assay [5] concerns the target T4, Endothelin-1 receptor (Homo sapiens, UniProt P25101).
T4 sequence (P25101 whole entry): T3 sequence (whole entry)
Nature of the assay: Inhibition of [125]ET-1 binding to human Endothelin A receptor expressed in vero cells. The format is cell-based. An outline of the steps:
as §1

For the molecule `COc1ccc(C(=O)/C(Cc2cccc3ccccc23)=C(\C(=O)O)c2ccc3c(c2)OCO3)cc1`, the IC50 on Endothelin-1 receptor [1] was found to be 14 nM. Turning to `COc1ccc(C(=O)/C(Cc2cccc(OC)c2)=C(\C(=O)O)c2ccc3c(c2)OCO3)cc1`, the IC50 in assay [2] stood at 260 nM; on Endothelin-1 receptor [1] it was 3 nM.

Consider `COc1ccc([C@H]2[C@H](C(=O)O)[C@@H](c3ccc4c(c3)OCO4)CN2CC(=O)NC(c2ccccc2)C(C)C)cc1` (stereo partly drawn), for which, at Endothelin-1 receptor [1], the IC50 came to 0.7 nM. In other words, the sub-nanomolar range. On to `COC1=C(C(=O)O)[C@H](c2ccc3c(c2)OCO3)Oc2ccc(OC(C)C)cc21`, for which, on Endothelin-1 receptor [1], the half-maximal inhibitory concentration (IC50) is 5.2 nM. Compared with the last molecule, the IC50 is about 7.4-fold higher. In turn, `CCc1ccc(C(=O)/C(Cc2ccccc2)=C(\C(=O)O)c2ccc3c(c2)OCO3)cc1` yielded a 50% inhibitory concentration (IC50) on Endothelin-1 receptor [1] of 630 nM. On to `COc1ccc(NC(=O)CC(CC(=O)O)c2cc(OC)c(OC)c(OC)c2)cc1` (stereo not drawn), for which the inhibition in assay [3] amounted to 60%. In turn, `COc1ccc(C(=O)/C(Cc2ccc(Cl)cc2)=C(\C(=O)O)c2ccc3c(c2)OCO3)cc1` registered an IC50 on Endothelin-1 receptor [1] of 110 nM. `CCCCN(CCCC)C(=O)CN1C[C@H](c2ccc3c(c2)OCO3)[C@@H](C(=O)O)[C@@H]1CCCCC(C)C`: the IC50 at Endothelin-1 receptor [1] stood at 0.29 nM. This IC50 is about 380-fold lower than that of the molecule before. Regarding `CCCCN(CCCC)C(=O)CN1C[C@H](c2ccc3c(c2)OCO3)[C@@H](CC(=O)O)[C@@H]1c1ccc(OC)cc1`, the IC50 in assay [2] is 5100 nM; at Endothelin-1 receptor [1] it was 0.5 nM. The molecule `COc1ccc([C@H]2[C@H](C(=O)O)[C@@H](c3ccc4c(c3)OCO4)CN2CC(=O)NC(Cc2ccccc2)c2ccccc2)cc1` (stereo partly drawn) displayed a concentration for half-maximal inhibition (IC50) at Endothelin-1 receptor [1] of 3.9 nM. On the same count and under the same terms, the result for `COc1ccc(C/C(C(=O)c2ccc(OC)cc2)=C(/C(=O)O)c2ccc3c(c2)OCO3)cc1` reads 1.8 nM. `CC(C)C[C@@H]1NC(=O)[C@@H](C(C)C)NC(=O)[C@@H]2CCCN2C(=O)[C@@H](CC(=O)O)NC(=O)[C@@H](Cc2c[nH]c3ccccc23)NC1=O` (cyclo(L[dW][dD]P[dV])) gave an IC50 in assay [4] of 25 nM. In other words, the double-digit nanomolar range.

In the case of `COc1cccc(C(=O)/C(Cc2ccccc2)=C(\C(=O)O)c2ccc3c(c2)OCO3)c1`, the IC50 on Endothelin-1 receptor [1] was found to be 500 nM.

In the case of `CCOc1ccc2c(c1)[C@@H](c1ccc(OC)cc1)N(CC(=O)O)[C@@H]2c1ccc2c(c1)OCO2`, the concentration for half-maximal inhibition (IC50) on Endothelin-1 receptor [1] amounted to 96 nM. As to `COc1ccc([C@@H]2[C@@H](CC(=O)O)[C@H](c3ccc4c(c3)OCO4)CN2CC(N)=O)cc1`, the IC50 at Endothelin-1 receptor [1] is 2030 nM. Compared with the last molecule, the IC50 is about 21-fold higher.

Regarding `CCOc1cc(C/C(C(=O)c2ccc(OC)cc2)=C(/C(=O)O)c2ccc3c(c2)OCO3)cc(OCC)c1OCC`, the IC50 on Endothelin-1 receptor [1] was 0.12 nM. On to `C/C=C/CC[C@H]1[C@H](C(=O)O)[C@@H](c2ccc3c(c2)OCO3)CN1CC(=O)N(CCCC)CCCC`, for which, on Endothelin-1 receptor [1], the IC50 amounted to 0.78 nM.

On Endothelin-1 receptor [1], `CCOc1ccc2c(c1)[C@@H](c1ccc(OC)cc1OCC(=O)O)N(CC(=O)O)[C@@H]2c1ccc2c(c1)OCO2` had an IC50 of 5.4 nM. As to `COC(=O)c1cc(S(=O)(=O)Nc2cccc(-c3cnco3)c2)oc1C`, at Endothelin-1 receptor [5], the IC50 was 6200 nM. Consider `CCCNC(=O)CN1C[C@@H](c2ccc3c(c2)OCO3)[C@H](C(=O)O)[C@H]1c1ccc(OC)cc1`, for which, on Endothelin-1 receptor [1], the IC50 was determined as 45.3 nM. In other words, the double-digit nanomolar range. The molecule `COc1ccc(C(=O)/C(Cc2ccccc2)=C(\C(=O)O)c2cc(OC)c3c(c2)OCO3)cc1` returned an IC50 at Endothelin-1 receptor [1] of 6.7 nM. Consider `COc1ccc(C(=O)/C(Cc2cc(OC)c(OC)c(OC)c2)=C(\C(=O)O)c2cc(OC)c3c(c2)OCO3)cc1`, for which the IC50 on Endothelin-1 receptor [1] is 0.5 nM. Against the preceding molecule, the IC50 is about 13-fold lower. Molecule `COc1cc(/C(C(=O)O)=C(\CC2CCCCC2)C(=O)c2ccc3c(c2)OCCO3)cc2c1OCO2` had an IC50 on Endothelin-1 receptor [1] of 3.5 nM. This IC50 is about 7-fold higher than that of the molecule before.

On to `COc1ccc(C(=O)/C(Cc2ccc(-c3ccccc3)cc2)=C(\C(=O)O)c2ccc3c(c2)OCO3)cc1`, for which the half-inhibitory concentration (IC50) at Endothelin-1 receptor [1] was found to be 200 nM. Molecule `CC(C)C(NC(=O)OCc1ccccc1)C(=O)NC(Cc1ccc(O)cc1)C(=O)O` (stereo not drawn) (Cbz-Val-Tyr-OH; configuration not given here) gave an IC50 at Endothelin-1 receptor [5] of 220 nM. As for `CCCCC1=C(C(=O)O)[C@@H](c2ccc3c(c2)OCO3)Oc2ccc(OC(C)C)cc21`, the IC50 in assay [2] worked out at 400 nM. In other words, the sub-micromolar range.

Regarding `CCCCC1=C(C(=O)O)C(c2ccc3c(c2)OCO3)Oc2ccc(OC(C)C)cc21` (stereo not drawn), the IC50 at Endothelin-1 receptor [1] was determined as 410 nM. In turn, `COc1ccc(C(=O)/C(Cc2ccccc2)=C(\C(=O)O)c2ccc3c(c2)OCO3)cc1OC` displayed an IC50 at Endothelin-1 receptor [1] of 11 nM. This IC50 is about 37-fold lower than that of the molecule before. On the same count and under the same terms, the figure for `COc1ccc([C@H]2[C@H](C(=O)O)[C@@H](c3ccc4c(c3)OCO4)CN2CC(=O)Nc2cccc(C)c2C)cc1` is 16 nM; for `COC(=O)CCCCOc1cc(C/C(C(=O)c2ccc(OC)cc2)=C(/C(=O)O)c2ccc3c(c2)OCO3)cc(OC)c1OC` it is 0.05 nM. As to `CCOc1cc(N2CCOCC2)c(OCC)cc1NS(=O)(=O)c1ccc(OC)cc1`, the inhibition in assay [3] amounted to 77%.
